Assay results from ChEMBL document CHEMBL1143742, “An antifungal agent inhibits an aminoacyl-tRNA synthetase by trapping tRNA in the editing site” (Science, 2007).
Values after ≈ are worked out from the molar mass of the structure shown. Active and inactive are the calls of the source. The calls are words filed in the database; no cut-off is given here.

Key:
[1] = molecular target: T1, Leucine--tRNA ligase, cytoplasmic (Saccharomyces cerevisiae S288c, UniProt P26637); assay: Inhibition of Saccharomyces cerevisiae cytoplasmic leucyl-tRNA synthetase assessed as tRNA amino-acylation
T1 sequence (P26637 whole entry): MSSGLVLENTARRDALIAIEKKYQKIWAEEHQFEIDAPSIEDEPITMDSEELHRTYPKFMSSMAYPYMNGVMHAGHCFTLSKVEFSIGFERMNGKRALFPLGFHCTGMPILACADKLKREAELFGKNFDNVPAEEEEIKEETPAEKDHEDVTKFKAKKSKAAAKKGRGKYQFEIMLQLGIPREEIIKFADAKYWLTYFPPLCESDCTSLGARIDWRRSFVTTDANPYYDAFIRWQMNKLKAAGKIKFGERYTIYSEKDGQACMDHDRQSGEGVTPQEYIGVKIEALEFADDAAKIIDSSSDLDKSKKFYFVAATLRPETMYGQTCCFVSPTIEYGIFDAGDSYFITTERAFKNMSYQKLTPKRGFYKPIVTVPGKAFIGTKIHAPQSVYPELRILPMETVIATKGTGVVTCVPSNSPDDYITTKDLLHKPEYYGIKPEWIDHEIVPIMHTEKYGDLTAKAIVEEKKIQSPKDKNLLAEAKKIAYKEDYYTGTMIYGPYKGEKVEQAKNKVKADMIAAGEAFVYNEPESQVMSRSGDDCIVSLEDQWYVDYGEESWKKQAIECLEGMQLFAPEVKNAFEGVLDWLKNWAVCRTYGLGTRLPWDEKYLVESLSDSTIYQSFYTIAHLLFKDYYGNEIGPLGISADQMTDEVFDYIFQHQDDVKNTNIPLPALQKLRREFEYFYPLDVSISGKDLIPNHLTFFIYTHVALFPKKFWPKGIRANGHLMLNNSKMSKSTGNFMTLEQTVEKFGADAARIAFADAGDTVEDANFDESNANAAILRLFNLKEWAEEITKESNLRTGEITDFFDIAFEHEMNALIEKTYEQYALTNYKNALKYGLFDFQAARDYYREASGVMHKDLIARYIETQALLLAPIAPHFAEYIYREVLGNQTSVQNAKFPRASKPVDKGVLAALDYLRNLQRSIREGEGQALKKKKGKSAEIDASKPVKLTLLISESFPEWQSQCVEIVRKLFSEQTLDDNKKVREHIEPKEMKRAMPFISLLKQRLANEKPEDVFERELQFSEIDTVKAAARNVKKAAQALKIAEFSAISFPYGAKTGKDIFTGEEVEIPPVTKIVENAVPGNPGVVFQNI
Procedure, shortened: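 Recombinant N-terminal His6-tagged yeast Cdc60p (2 nM) in 50 mM HEPES-KOH pH 8.0, 30 mM MgCl2, 30 mM KCl, 0.02% BSA, 1 mM DTT, 20 µM [14C]leucine, 0.2 mg/mL brewer's yeast tRNA at 30°C. Enzyme preincubated 20 min with compound, tRNA and leucine; started with 4 mM ATP. Timed aliquots TCA-precipitated on nitrocellulose filters and counted by scintillation; triplicates.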

Saccharomyces cerevisiae [2] = assay: Antimicrobial activity against Saccharomyces cerevisiae in synthetic defined media without leucine; format: functional
[3] = molecular target: T1, Leucine--tRNA ligase, cytoplasmic; assay: Binding affinity to Saccharomyces cerevisiae cytoplasmic leucyl-tRNA synthetase in presence of AMP
Procedure, shortened: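 Equilibrium dialysis across a 5 kDa membrane in 50 mM HEPES-KOH pH 8.0, 30 mM MgCl2, 30 mM KCl. Both sides counted in triplicate by scintillation, bound = side B minus side A. Kd from Scatchard plot.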

Saccharomyces cerevisiae [4] = assay: Inhibition of protein synthesis in Saccharomyces cerevisiae S288C after 15 mins; format: functional, organism-based
Procedure, shortened: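 Mid-log S. cerevisiae S288C in SDM lacking leucine, given 0.25 µCi [14C]leucine plus compound over a range of concentrations. 15 min at 30 °C, then cold 10% TCA for 15 min at 4 °C. Precipitate filtered, washed with 5% TCA and scintillation-counted. Percent incorporation relative to untreated cells. Run twice and averaged.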

[5] = Antifungal activity against Rhizopus microsporus ATCC 66276; format: functional
Saccharomyces cerevisiae [6] = assay: Antimicrobial activity against AN2690-resistant Saccharomyces cerevisiae ANA326 with CDC60 L315V mutation; format: functional
Saccharomyces cerevisiae [7] = assay: Antimicrobial activity against AN2690-resistant Saccharomyces cerevisiae ANA323 with CDC60 G405V mutation; format: functional
Saccharomyces cerevisiae [8] = assay: Antimicrobial activity against Saccharomyces cerevisiae ATCC 201388; format: functional
Saccharomyces cerevisiae [9] = assay: Antimicrobial activity against AN2690-resistant Saccharomyces cerevisiae ANA324 with CDC60 C326R mutation; format: functional
Epidermophyton floccosum = assay: Antifungal activity against Epidermophyton floccosum ATCC 525066; format: functional
Malassezia furfur = assay: Antifungal activity against Malassezia furfur ATCC 44344; format: functional
Candida albicans = assay: Antifungal activity against Candida albicans ATCC 90028; format: functional
Alternaria alternata = assay: Antifungal activity against Alternaria alternata ATCC 6663; format: functional
Trichophyton rubrum = assay: Antifungal activity against Trichophyton rubrum ATCC 18759; format: functional
[10] = molecular target: T1, Leucine--tRNA ligase, cytoplasmic; assay: Inhibition of Saccharomyces cerevisiae cytoplasmic leucyl-tRNA synthetase after 2 mins
Procedure, shortened: (§1)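 His6-tagged yeast Cdc60p (LeuRS) expressed in E. coli Rosetta 2(DE3), used at 2 nM. Buffer 50 mM HEPES-KOH pH 8.0, 30 mM MgCl2, 30 mM KCl, 20 µM [14C]leucine, 0.2 mg/mL brewer's yeast tRNA, 0.02% BSA, 1 mM DTT, 30 °C. TCA-precipitated Leu-tRNA counted. Ki from Lineweaver-Burk y-intercepts replotted against inhibitor.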

Cryptococcus neoformans = assay: Antifungal activity against Cryptococcus neoformans F285; format: functional
Fusarium solani = assay: Antifungal activity against Fusarium solani ATCC 36031; format: functional
Nannizzia gypsea = assay: Antifungal activity against Microsporum gypseum ATCC 24103; format: functional
Malassezia pachydermatis = assay: Antifungal activity against Malassezia pachydermatis ATCC 96746; format: functional
[11] = system: Cladosporium cladosporioides; assay: Antifungal activity against Cladosporium cladosporioides ATCC 16022; format: functional
Saccharomyces cerevisiae [12] = assay: Antimicrobial activity against AN2690-resistant Saccharomyces cerevisiae ANA358 with CDC60 S416L mutation; format: functional
Saccharomyces cerevisiae [13] = assay: Antimicrobial activity against AN2690-resistant Saccharomyces cerevisiae ANA360 with CDC60 T319I mutation; format: functional
Saccharomyces cerevisiae [14] = assay: Antimicrobial activity against AN2690-resistant Saccharomyces cerevisiae ANA327 with CDC60 T314M mutation; format: functional
Trichophyton benhamiae = assay: Antifungal activity against Trichophyton mentagrophytes ATCC 28185; format: functional, Arthroderma benhamiae
Nakaseomyces glabratus = assay: Antifungal activity against Candida glabrata ATCC 90030; format: functional
Saccharomyces cerevisiae [15] = assay: Antimicrobial activity against AN2690-resistant Saccharomyces cerevisiae ANA322 with CDC60 C326F mutation; format: functional
Candida tropicalis = assay: Antifungal activity against Candida tropicalis ATCC 13803; format: functional
Saccharomyces cerevisiae [16] = assay: Antimicrobial activity against AN2690-resistant Saccharomyces cerevisiae ANA320 with CDC60 N415D mutation; format: functional
Aspergillus fumigatus = assay: Antifungal activity against Aspergillus fumigatus ATCC 13073; format: functional
Microsporum audouinii = assay: Antifungal activity against Microsporum audouinii ATCC 42558; format: functional
Pichia kudriavzevii = assay: Antifungal activity against Candida krusei ATCC 44507; format: functional
[17] = molecular target: T1, Leucine--tRNA ligase, cytoplasmic; assay: Inhibition of Saccharomyces cerevisiae cytoplasmic leucyl-tRNA synthetase after 20 mins; procedure, shortened: as §1
Saccharomyces cerevisiae [18] = assay: Antimicrobial activity against AN2690-resistant Saccharomyces cerevisiae ANA321 with CDC60 R316I mutation; format: functional
Penicillium chrysogenum = assay: Antifungal activity against Penicillium chrysogenum ATCC 10108; format: functional

In the case of `OB1OCCc2cc(F)ccc21`, the IC50 [1] is reported as 96 µM.

For `Cc1cc(F)ccc1B(O)O`, the IC50 [1] was > 100 µM.

For `O=C1OCc2cc(F)ccc21`, the IC50 [1] was > 100 µM.

For `OC1OCc2cc(F)ccc21` (stereo not drawn), the IC50 [1] was > 100 µM.

With `OB(O)c1ccc(F)cc1` the IC50 [1] was > 100 µM.

With `COCc1cc(F)ccc1B(O)O` the IC50 [1] was > 100 µM.

`C[C@@H]1[C@H](O)[C@@H](C)/C=C/C=C/C=C/C=C/C=C/C=C/C=C/[C@H](O[C@@H]2O[C@H](C)[C@@H](O)[C@H](N)[C@@H]2O)C[C@@H]2O[C@](O)(C[C@@H](O)C[C@@H](O)[C@H](O)CC[C@@H](O)C[C@@H](O)CC(=O)O[C@H]1C)C[C@H](O)[C@H]2C(=O)O` [AMPHOTERICIN B] gave an MIC (Saccharomyces cerevisiae [2]) of 1 µg/mL (≈ 1.08 µM).

With `C/C=C/C/C=C/CCC(=O)[C@H]1O[C@H]1C(N)=O` [CERULENIN] the MIC (Saccharomyces cerevisiae [2]) was 0.5 µg/mL (≈ 2.24 µM).

In the case of `C[C@@H]1C[C@@H]([C@H](O)CC2CC(=O)NC(=O)C2)C(=O)[C@@H](C)C1` [CYCLOHEXIMIDE], the MIC (Saccharomyces cerevisiae [2]) is reported as 0.5 µg/mL (≈ 1.78 µM).

In the case of `OB1OCc2cc(F)ccc21` [TAVABOROLE], the IC50 [1] is reported as 2.1 µM, the Kd [3] is reported as 20.8 µM and the Activity (Saccharomyces cerevisiae [4]) is reported as “Active”. For the same compound, the MIC [5] was 2 µg/mL (≈ 13.2 µM), the MIC (Saccharomyces cerevisiae [6]) was 16 µg/mL (≈ 105 µM) and the MIC (Saccharomyces cerevisiae [7]) was 16 µg/mL (≈ 105 µM). For the same compound, the MIC (Saccharomyces cerevisiae [8]) was 0.125 µg/mL (≈ 0.823 µM), the MIC (Saccharomyces cerevisiae [9]) was 16 µg/mL (≈ 105 µM) and the MIC (Epidermophyton floccosum) was 1 µg/mL (≈ 6.58 µM). The MIC (Malassezia furfur) was 1 µg/mL (≈ 6.58 µM), the MIC (Candida albicans) was 0.5 µg/mL (≈ 3.29 µM) and the MIC (Alternaria alternata) was 0.5 µg/mL (≈ 3.29 µM). It also gave an MIC (Trichophyton rubrum) of 2 µg/mL (≈ 13.2 µM), a Ki [10] of 31.4 µM and an MIC (Cryptococcus neoformans) of 0.25 µg/mL (≈ 1.65 µM). For the same compound, the MIC (Fusarium solani) was 2 µg/mL (≈ 13.2 µM), the MIC (Nannizzia gypsea) was 2 µg/mL (≈ 13.2 µM) and the MIC (Malassezia pachydermatis) was 1 µg/mL (≈ 6.58 µM). The MIC [11] was 0.5 µg/mL (≈ 3.29 µM), the MIC (Saccharomyces cerevisiae [12]) was 32 µg/mL (≈ 211 µM) and the MIC (Saccharomyces cerevisiae [13]) was 32 µg/mL (≈ 211 µM). The MIC (Saccharomyces cerevisiae [14]) was 32 µg/mL (≈ 211 µM), the MIC (Trichophyton benhamiae) was 2 µg/mL (≈ 13.2 µM) and the MIC (Saccharomyces cerevisiae [2]) was 0.06 µg/mL (≈ 0.395 µM). For the same compound, the MIC (Nakaseomyces glabratus) was ≤ 0.125 µg/mL, the MIC (Saccharomyces cerevisiae [15]) was 16 µg/mL (≈ 105 µM) and the MIC (Candida tropicalis) was 0.25 µg/mL (≈ 1.65 µM). It also gave an MIC (Saccharomyces cerevisiae [16]) of 4 µg/mL (≈ 26.3 µM), an MIC (Aspergillus fumigatus) of 0.25 µg/mL (≈ 1.65 µM) and an MIC (Microsporum audouinii) of 2 µg/mL (≈ 13.2 µM). The MIC (Pichia kudriavzevii) was 1 µg/mL (≈ 6.58 µM), the Ki [17] was 1.85 µM and the MIC (Saccharomyces cerevisiae [18]) was 16 µg/mL (≈ 105 µM). For the same compound, the MIC (Penicillium chrysogenum) was 2 µg/mL (≈ 13.2 µM).
